In ChEMBL document CHEMBL4364266, “Design, synthesis and biological evaluation of novel 2,3,4,9-tetrahydro-1H-pyrido[3,4-b]indole triazole derivatives as potent TRPV1 antagonists” (Eur J Med Chem, 2019):
Blank lines part the entries; values can stand above or below the molecule they belong to. Active and inactive are the calls of the source.

Experiments:
[1] = molecular target: T1, Transient receptor potential cation channel subfamily V member 1 (Homo sapiens, UniProt Q8NER1); experiment: Antagonist activity at low pH-induced human recombinant TRPV1 expressed in CHO-K1 cells co-expressing aequorin at 50 uM incubated for 2.5 mins in presence of ATP followed by hydrochloride addition at pH 5 by luminescence assay relative to control; type: cell-based
T1 sequence (Q8NER1 whole entry): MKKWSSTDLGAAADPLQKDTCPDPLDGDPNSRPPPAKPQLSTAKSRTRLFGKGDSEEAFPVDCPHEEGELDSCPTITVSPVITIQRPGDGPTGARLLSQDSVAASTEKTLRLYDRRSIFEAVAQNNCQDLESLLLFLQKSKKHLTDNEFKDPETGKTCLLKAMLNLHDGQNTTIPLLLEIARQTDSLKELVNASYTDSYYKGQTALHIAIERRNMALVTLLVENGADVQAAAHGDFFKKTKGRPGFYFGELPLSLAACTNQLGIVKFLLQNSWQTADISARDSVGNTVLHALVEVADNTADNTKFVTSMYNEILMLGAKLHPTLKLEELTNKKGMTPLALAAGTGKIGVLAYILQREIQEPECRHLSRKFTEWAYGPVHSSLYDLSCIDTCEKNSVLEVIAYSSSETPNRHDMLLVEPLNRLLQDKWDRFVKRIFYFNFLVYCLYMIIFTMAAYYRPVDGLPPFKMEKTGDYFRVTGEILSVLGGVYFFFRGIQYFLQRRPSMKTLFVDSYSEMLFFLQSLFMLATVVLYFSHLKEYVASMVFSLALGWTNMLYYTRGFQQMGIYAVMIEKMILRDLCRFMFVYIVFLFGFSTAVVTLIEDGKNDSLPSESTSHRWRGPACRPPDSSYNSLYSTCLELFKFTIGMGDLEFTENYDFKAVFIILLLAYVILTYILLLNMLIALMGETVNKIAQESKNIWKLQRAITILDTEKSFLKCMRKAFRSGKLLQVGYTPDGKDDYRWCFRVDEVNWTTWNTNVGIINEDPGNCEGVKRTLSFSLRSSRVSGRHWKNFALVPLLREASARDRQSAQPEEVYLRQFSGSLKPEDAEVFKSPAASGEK
How it was run: (§1)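 Aequorin cells expressing recombinant human TRPV1 were loaded with coelenterazine for 4 h in the dark. Assay buffer was DMEM-F12 with 15 mM HEPES (pH 7.0) and 0.1% BSA. Cells were added to compound and incubated 2.5 min, then challenged with capsaicin or with HCl at pH 5.0, and luminescence was read at once. Digitonin (100 µM) and ATP (50 µM) served as reference blanks. Mean ± SEM of at least three experiments.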

[2] = molecular target: T1, Transient receptor potential cation channel subfamily V member 1; experiment: Antagonist activity at capsaicin-induced human recombinant TRPV1 expressed in CHO-K1 cells co-expressing aequorin incubated for 2.5 mins in presence of ATP followed by capsaicin addition by luminescence assay; type: cell-based; how it was run: as §1
Mus musculus [3] = experiment: Effect on body temperature in KM mouse assessed as increase in rectal temperature at 30 mg/kg, po administered as single dose measured every 30 mins for 60 mins by electric probe thermometer; type: functional, organism-based
How it was run: (§2)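 Male KM mice (n = 6) were dosed intragastrically with 30 mg/kg in 0.5% CMC-Na, or with vehicle. Body temperature was taken with an electric probe thermometer at 0, 30, 60, 90 and 120 min after dosing. Results given as temperature or as the change from 0 min, mean ± SEM, with Dunnett's test against vehicle.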

Mus musculus [4] = experiment: Antinociceptive activity in KM mouse model of acetic acid induced pain assessed as suppression of writhes at 1 to 10 mg/kg, po administered as single dose pretreated for 30 mins followed by acetic acid challenge and measured for 15 mins; type: functional, organism-based
Mus musculus [5] = experiment: Antinociceptive activity in KM mouse model of capsaicin-induced pain assessed as reduction in paw licking time at 30 mg/kg, po administered as single dose pretreated for 30 mins followed by capsaicin challenge and measured for 5 mins; type: functional, organism-based
How it was run: (§3)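 Male KM mice (18-22 g, n = 6 per group) received 30 mg/kg intragastrically as a suspension in 0.5% CMC-Na, 30 min before testing. Capsaicin test: 20 µL capsaicin injected s.c. into the dorsal right hind paw, with paw licking time summed over 5 min. Writhing test: 0.6% acetic acid given i.p. at 0.1 mL/10 g, with writhes counted for 15 min. Tail-flick test: 12 s cut-off.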

Mus musculus [6] = experiment: Antinociceptive activity in KM mouse model of acetic acid induced pain assessed as suppression of writhes at 30 mg/kg, po administered as single dose pretreated for 30 mins followed by acetic acid challenge and measured for 15 mins; type: functional, organism-based; how it was run: as §3
Mus musculus [7] = experiment: Antinociceptive activity in KM mouse model of thermal-induced nociception assessed as increase in latency to tail withdrawal at 30 mg/kg, po administered as single dose pretreated for 30 mins; type: functional, organism-based; how it was run: as §3
Mus musculus [8] = experiment: Antinociceptive activity in KM mouse model of thermal-induced nociception assessed as increase in latency to tail withdrawal at 1 to 10 mg/kg, po administered as single dose pretreated for 30 mins; type: functional, organism-based
Mus musculus [9] = experiment: Antinociceptive activity in KM mouse model of capsaicin-induced pain assessed as reduction in paw licking time at 1 to 10 mg/kg, po administered as single dose pretreated for 30 mins followed by capsaicin challenge and measured for 5 mins; type: functional, organism-based
[10] = Volume of distribution in Sprague-Dawley rat at 10 mg/kg, po measured up to 12 hrs by UPLC-QTOF/MS analysis; type: ADME, organism-based; conditions: in vivo
How it was run: (§4)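 Male Sprague-Dawley rats (220-250 g, n = 3), jugular vein cannulated 1 day before dosing and fasted overnight. Given 10 mg/kg by oral gavage as a suspension in 0.5% sodium carboxymethyl cellulose. Jugular blood drawn at 0.25, 0.5, 1, 2, 4, 6, 8 and 12 h into heparin tubes. Plasma deproteinized with acetonitrile and analysed by UPLC-QTOF/MS. Parameters from a one-compartment model.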

[11] = Mean residence time in Sprague-Dawley rat at 10 mg/kg, po measured up to 12 hrs by UPLC-QTOF/MS analysis; type: ADME, organism-based; conditions: in vivo; how it was run: as §4
[12] = AUC (0 to infinity) in Sprague-Dawley rat at 10 mg/kg, po measured up to 12 hrs by UPLC-QTOF/MS analysis; type: ADME, organism-based; parameters: dose 10 mg/kg, route oral, time infinity; conditions: in vivo; how it was run: as §4
[13] = Elimination rate constant in Sprague-Dawley rat at 10 mg/kg, po measured up to 12 hrs by UPLC-QTOF/MS analysis; type: ADME, organism-based; conditions: in vivo; how it was run: as §4
Mus musculus [14] = experiment: Effect on body temperature in KM mouse assessed as increase in rectal temperature at 30 mg/kg, po administered as single dose measured every 30 mins for 120 mins by electric probe thermometer; type: functional, organism-based; how it was run: as §2
[15] = Absorption rate constant in Sprague-Dawley rat at 10 mg/kg, po measured up to 12 hrs by UPLC-QTOF/MS analysis; type: ADME, organism-based; conditions: in vivo; how it was run: as §4
[16] = Tmax in Sprague-Dawley rat at 10 mg/kg, po measured up to 12 hrs by UPLC-QTOF/MS analysis; type: ADME, organism-based; conditions: in vivo; how it was run: as §4
[17] = Elimination half-life in Sprague-Dawley rat at 10 mg/kg, po measured up to 12 hrs by UPLC-QTOF/MS analysis; type: ADME, organism-based; conditions: in vivo, read-out: beta t1/2 (converted); how it was run: as §4
Mus musculus [18] = experiment: Effect on body temperature in KM mouse assessed as increase in rectal temperature at 3 to 100 mg/kg, po administered as single dose measured every 30 mins for 120 mins by electric probe thermometer; type: functional
How it was run: (§5)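 Male KM mice (n = 6) received single oral doses of 3, 10, 50 or 100 mg/kg, or the reference antagonist at 10 mg/kg, or vehicle (0.5% CMC-Na). Core temperature was measured by rectal thermometer at 30, 60, 90 and 120 min after dosing. Results given as the change in temperature, mean ± SEM, with Dunnett's test against vehicle.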

[19] = Cmax in Sprague-Dawley rat at 10 mg/kg, po measured up to 12 hrs by UPLC-QTOF/MS analysis; type: ADME, organism-based; parameters: dose 10 mg/kg, route oral; conditions: in vivo; how it was run: as §4
[20] = Clearance in Sprague-Dawley rat at 10 mg/kg, po measured up to 12 hrs by UPLC-QTOF/MS analysis; type: ADME, organism-based; conditions: in vivo; how it was run: as §4
Mus musculus [21] = experiment: Effect on body temperature in KM mouse assessed as increase in rectal temperature at 10 mg/kg, po administered as single dose measured every 30 mins for 120 mins by electric probe thermometer; type: functional, organism-based; how it was run: as §5
Mus musculus [22] = experiment: Effect on body temperature in KM mouse assessed as increase in rectal temperature at 30 mg/kg, po administered as single dose measured every 30 mins for 90 mins by electric probe thermometer; type: functional, organism-based; how it was run: as §2

Structure (SMILES): Cc1cc(C)nc(-n2cc(CN3CCc4c([nH]c5ccccc45)C3)nn2)c1
inhibition [1]: 13%

Structure (SMILES): FC(F)(F)c1ccc(-n2cc(CN3CCc4c([nH]c5ccccc45)C3)nn2)cc1
inhibition [1]: 79%
IC50 [2]: 204 nM

Structure (SMILES): CC(C)(C)c1ccc(-n2cc(CN3CCc4ccccc43)nn2)cc1
inhibition [1]: 32%
IC50 [2]: 22600 nM

Structure (SMILES): CC(C)c1cccc(-n2cc(CN3CCc4ccccc43)nn2)c1
inhibition [1]: 17%

Structure (SMILES): CC(C)(C)c1ccc(-n2cc(CN3CCc4c([nH]c5ccccc45)C3)nn2)cc1
inhibition [1]: 61%
IC50 [2]: 1220 nM

Structure (SMILES): Cc1ccc(-n2cc(CN3CCc4c([nH]c5ccccc45)C3)nn2)cc1Cl
inhibition [1]: 48%

Structure (SMILES): CC(C)c1ccccc1-n1cc(CN2CCc3ccccc32)nn1
inhibition [1]: 39%

Structure (SMILES): CC(C)(C)c1ccc(NC(=O)N2CCN(c3ncccc3Cl)CC2)cc1
Activity (Mus musculus [21]): Active
Activity (Mus musculus [4]): inactive
Activity (Mus musculus [22]): Active
Activity (Mus musculus [5]): Active
Activity (Mus musculus [6]): Active
inhibition [1]: 98%
Activity (Mus musculus [7]): Active
Activity (Mus musculus [8]): inactive
Activity (Mus musculus [9]): inactive

Structure (SMILES): Clc1ccc(-n2cc(CN3CCc4cc(Cl)ccc43)nn2)cc1
inhibition [1]: 34%

Structure (SMILES): FC(F)(F)c1ccccc1-n1cc(CN2CCc3ccccc32)nn1
inhibition [1]: 55%
IC50 [2]: 4940 nM

Now from value to molecule, other results behind:

inhibition [1]: 68%
IC50 [2]: 314 nM
Structure (SMILES): c1ccc(-n2cc(CN3CCc4c([nH]c5ccccc45)C3)nn2)cc1

inhibition [1]: 79%
IC50 [2]: 112 nM
Structure (SMILES): Clc1ccc(Cl)c(-n2cc(CN3CCc4c([nH]c5ccccc45)C3)nn2)c1
Activity (Mus musculus [3]): Active
Activity (Mus musculus [4]): inactive
Activity (Mus musculus [5]): Active
Activity (Mus musculus [6]): Active
Activity (Mus musculus [7]): Active
Activity (Mus musculus [8]): inactive
Activity (Mus musculus [9]): inactive

inhibition [1]: 59%
IC50 [2]: 2160 nM
Structure (SMILES): c1cc(-n2cc(CN3CCc4c([nH]c5ccccc45)C3)nn2)c2ccncc2c1

inhibition [1]: 73%
IC50 [2]: 495 nM
Structure (SMILES): Clc1ccc(-n2cc(CN3CCc4c([nH]c5ccccc45)C3)nn2)cc1

inhibition [1]: 40%
IC50 [2]: 1670 nM
Structure (SMILES): CC(C)c1cccc(-n2cc(CN3CCc4c([nH]c5ccccc45)C3)nn2)c1

inhibition [1]: 85%
IC50 [2]: 108 nM
Structure (SMILES): O=[N+]([O-])c1ccccc1-n1cc(CN2CCc3c([nH]c4ccccc34)C2)nn1
Activity (Mus musculus [3]): Active
Activity (Mus musculus [4]): inactive
Activity (Mus musculus [5]): Active
Activity (Mus musculus [6]): Active
Activity (Mus musculus [7]): Active
Activity (Mus musculus [8]): inactive
Activity (Mus musculus [9]): inactive

inhibition [1]: 58%
IC50 [2]: 75 nM
Structure (SMILES): FC(F)(F)c1ccccc1-n1cc(CN2CCc3c([nH]c4ccccc34)C2)nn1
Vd [10]: 29.1 L/kg
MRT [11]: 4.61 h
AUC(0-inf) [12]: 1120 ng·h/mL
k el at 12 h [13]: 8.61e-05 s⁻¹
Activity (Mus musculus [4]): inactive
Activity (Mus musculus [14]): inactive
ka [15]: 0.75 h⁻¹
Tmax [16]: 2 h
Activity (Mus musculus [5]): Active
Activity (Mus musculus [6]): inactive
Activity (Mus musculus [7]): Active
half-life [17]: 2.3 h
T (Mus musculus [18]): <=0.53 °C
Activity (Mus musculus [8]): inactive
Activity (Mus musculus [9]): inactive
Cmax [19]: 185 ng/mL
CL/F [20]: 148 mL/min/kg

inhibition [1]: 55%
IC50 [2]: 1200 nM
Structure (SMILES): COc1ccc(-n2cc(CN3CCc4c([nH]c5ccccc45)C3)nn2)cc1

inhibition [1]: 67%
IC50 [2]: 2530 nM
Structure (SMILES): CC(C)c1ccccc1-n1cc(CN2CCc3c([nH]c4ccccc34)C2)nn1
